Three molecules from ChEMBL document CHEMBL1275595, “Antimicrobial activity of a halocidin-derived peptide resistant to attacks by proteases” (2010) can be followed below.

The test system of experiment [1] is Staphylococcus aureus. Put plainly: Antimicrobial activity against methicillin-resistant Staphylococcus aureus CCARM 3696 after 18 hrs by broth dilution method. The conditions noted are these: CCARM 3696, 18 h. Type of experiment: functional. Put shortly: (§1)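 Broth dilution per CLSI. Bacteria were grown overnight to stationary phase in Mueller-Hinton broth and diluted in fresh MHB to 2 × 10^5 CFU/ml. Stocks at 640 μg/ml in 0.01% acetic acid were 2-fold serially diluted to 10 μg/ml, and 11 μl was added to 100 μl of bacteria. After 18 h at 37°C, MIC was the lowest concentration with no visible turbidity. Run in triplicate.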
Background: Broth dilution looks for growth in wells or tubes with falling amounts of substance.

Experiment [2] deals with Bacillus subtilis. Put plainly: Antimicrobial activity against Bacillus subtilis KCTC 2213 after 18 hrs by broth dilution method. Type of experiment: functional. The conditions noted are these: KCTC 2213, 18 h. Put shortly:
(§2)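 Broth microdilution following CLSI recommendations. Bacteria were grown overnight to stationary phase in Mueller-Hinton broth, then diluted in fresh MHB to 2 × 10^5 CFU/ml. Peptide or antibiotic stocks of 640 μg/ml in 0.01% acetic acid were serially 2-fold diluted to 10 μg/ml, and each was added to the bacterial suspension at 11 μl per 100 μl. Plates were incubated 18 h at 37°C. MIC was taken as the lowest concentration giving no visible turbidity, in triplicate.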

In experiment [3] the test system is Micrococcus luteus. Put plainly: Antimicrobial activity against Micrococcus luteus KCTC 9341 after 18 hrs by broth dilution method. The note with it: KCTC 9341, 18 h. Type of experiment: functional. Put shortly:
as §2

Experiment [4] has as its system Enterococcus faecium. Put plainly: Antimicrobial activity against vancomycin-resistant Enterococcus faecium CCARM 5028 after 18 hrs by broth dilution method. The conditions noted are these: CCARM 5028, 18 h. Format: functional. A digest of the protocol:
as §1

Experiment [5] concerns Listeria monocytogenes. Briefly: Antimicrobial activity against Listeria monocytogenes KCTC 19111 after 18 hrs by broth dilution method. Type of experiment: functional. The note with it: KCTC 19111, 18 h. A digest of the protocol: as §2
Experiment [6] relates to Pseudomonas aeruginosa. Briefly: Antimicrobial activity against multidrug-resistant Pseudomonas aeruginosa CCARM 2161 after 18 hrs by broth dilution method. The conditions noted are these: CCARM 2161, 18 h. Type of experiment: functional. Put shortly:
as §1

Experiment [7] has as its system Escherichia coli. Briefly: Antimicrobial activity against Escherichia coli KCTC 1039 after 18 hrs by broth dilution method. Type of experiment: functional. The note with it: KCTC 1039, 18 h. A digest of the protocol:
as §2

Experiment [8] has as its system Klebsiella oxytoca. Briefly: Antimicrobial activity against Klebsiella oxytoca KCTC 1686 after 18 hrs by broth dilution method. Format: functional. The note with it: KCTC 1686, 18 h. A digest of the protocol: as §2
The test system of experiment [9] is Citrobacter freundii. Briefly: Antimicrobial activity against Citrobacter freundii KCTC 2359 after 18 hrs by broth dilution method. Type of experiment: functional. The conditions noted are these: KCTC 2359, 18 h. A digest of the protocol: as §2
Experiment [10] concerns Salmonella enterica. Briefly: Antimicrobial activity against Salmonella enterica KCTC 2930 after 18 hrs by broth dilution method. Type of experiment: functional. The conditions noted are these: KCTC 2930, 18 h. Put shortly: as §2
Experiment [11] deals with Staphylococcus aureus. Put plainly: Antimicrobial activity against methicillin-resistant Staphylococcus aureus CCARM 3696 by radial diffusion assay incubated with chymotrypsin for 1 hr. Format: functional, organism-based.
Experiment [12] deals with Staphylococcus aureus. Briefly: Antimicrobial activity against methicillin-resistant Staphylococcus aureus CCARM 3696 by radial diffusion assay incubated with chymotrypsin. Format: functional, organism-based.
Experiment [13] deals with Staphylococcus aureus. Briefly: Antimicrobial activity against methicillin-resistant Staphylococcus aureus CCARM 3696 by radial diffusion assay incubated with matrix metalloprotease 7 for 1 hr. Format: functional, organism-based.
Experiment [14] concerns Staphylococcus aureus. Briefly: Antimicrobial activity against methicillin-resistant Staphylococcus aureus CCARM 3696 by radial diffusion assay incubated with Pseudomonas aeruginosa Culture supernatant for 1 hr. Type of experiment: functional, organism-based.
Experiment [15] deals with Staphylococcus aureus. Put plainly: Antimicrobial activity against methicillin-resistant Staphylococcus aureus CCARM 3696 by radial diffusion assay incubated with Staphylococcus aureus Culture supernatant for 1 hr. Format: functional, organism-based.
Experiment [16] relates to Staphylococcus aureus. Put plainly: Antimicrobial activity against methicillin-resistant Staphylococcus aureus CCARM 3696 by radial diffusion assay incubated with human wound fluid for 1 hr. Format: functional, organism-based.
Experiment [17] concerns Staphylococcus aureus. Put plainly: Antimicrobial activity against methicillin-resistant Staphylococcus aureus CCARM 3696 by radial diffusion assay incubated with human wound fluid for 4 hrs. Type of experiment: functional, organism-based.
Experiment [18] has as its system Staphylococcus aureus. Briefly: Antimicrobial activity against methicillin-resistant Staphylococcus aureus CCARM 3696 by colony count assay incubated with trypsin for 10 mins. Type of experiment: functional, organism-based. Put shortly:
(§3)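 Peptide (20 μg) was incubated at 37°C with 50 nM trypsin in 100 μl of 10 mM sodium phosphate, then heated 10 min at 80°C and cooled. MRSA (100 μl, 2 × 10^7 CFU/ml) was added for 5 min. Aliquots were plated on TSA (1.5% agarose, 3% TSB in NaP) and counted after overnight growth at 37°C. Read-out was CFU/ml; repeated three times on different days.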

Experiment [19] relates to Staphylococcus aureus. Briefly: Antimicrobial activity against methicillin-resistant Staphylococcus aureus CCARM 3696 by colony count assay incubated with trypsin for 20 mins. Format: functional, organism-based. A digest of the protocol:
as §3

Experiment [20] concerns Staphylococcus aureus. Put plainly: Antimicrobial activity against methicillin-resistant Staphylococcus aureus CCARM 3696 by colony count assay incubated with trypsin for 1 hr. Type of experiment: functional, organism-based. A digest of the protocol: as §3
Experiment [21] concerns Staphylococcus aureus. Briefly: Antimicrobial activity against methicillin-resistant Staphylococcus aureus CCARM 3696 by radial diffusion assay incubated with matrix metalloprotease 7 for 5 mins. Format: functional, organism-based.

Molecules are shown by their SMILES. ≈ marks a conversion by molar mass, not a printed value. Calls of active or inactive are those of the source. No cut-off for these calls is given here. Bridge positions count the residues as written; N and C are the ends. Peptide text beside a SMILES is read from it. I, II: the chains in the order shown. Where only a bound is given, the exact number is not on record here.

For orientation: MIC means the lowest concentration that inhibits growth of the organism. On to `CC(C)C[C@H](NC(=O)CNC(=O)[C@H](Cc1cnc[nH]1)NC(=O)[C@H](Cc1cnc[nH]1)NC(=O)[C@H](CC(C)C)NC(=O)[C@H](CC(C)C)NC(=O)[C@H](C)NC(=O)[C@H](CC(N)=O)NC(=O)[C@H](CC(C)C)NC(=O)[C@H](Cc1c[nH]c2ccccc12)NC(=O)[C@@H](N)CCCCN)C(=O)N[C@@H](CC(N)=O)C(=O)N[C@@H](CSSC[C@H](NC(=O)[C@H](CC(N)=O)NC(=O)[C@H](CC(C)C)NC(=O)CNC(=O)[C@H](Cc1cnc[nH]1)NC(=O)[C@H](Cc1cnc[nH]1)NC(=O)[C@H](CC(C)C)NC(=O)[C@H](CC(C)C)NC(=O)[C@H](C)NC(=O)[C@H](CC(N)=O)NC(=O)[C@H](CC(C)C)NC(=O)[C@H](Cc1c[nH]c2ccccc12)NC(=O)[C@@H](N)CCCCN)C(=O)N[C@@H](C)C(=O)N[C@@H](CCCCN)C(=O)NCC(=O)N[C@H](C(=O)N[C@@H](CC(C)C)C(=O)N[C@@H](C)C(N)=O)C(C)C)C(=O)N[C@@H](C)C(=O)N[C@@H](CCCCN)C(=O)NCC(=O)N[C@H](C(=O)N[C@@H](CC(C)C)C(=O)N[C@@H](C)C(N)=O)C(C)C` (I: H-KWLNALLHHGLNCAKGVLA-NH2 / II: H-KWLNALLHHGLNCAKGVLA-NH2; disulfide I:13-II:13), for which the minimum inhibitory concentration (MIC) in experiment [1] came to 4 µg/mL (≈ 0.973 µM); in [2], 2 µg/mL (≈ 0.486 µM); in experiment [3] it was 4 µg/mL (≈ 0.973 µM); in experiment [4] it was 2 µg/mL (≈ 0.486 µM); in experiment [5] it was 4 µg/mL (≈ 0.973 µM); in [6], 4 µg/mL (≈ 0.973 µM). Also, the minimal inhibitory concentration (MIC) in experiment [7], in experiment [8], in experiment [9] and in [10] was 4 µg/mL (≈ 0.973 µM) in each case. The outcome in experiment [11], in [12], in [13], in [14], in [15] and in [16] was Active. Besides, in experiment [17], the outcome was Active.
Turning to `CC[C@H](C)[C@H](NC(=O)[C@H](CCCCN)NC(=O)[C@H](CCC(=O)O)NC(=O)[C@H](CCCCN)NC(=O)[C@H](CO)NC(=O)[C@H](CCCCN)NC(=O)[C@H](CCCNC(=N)N)NC(=O)[C@H](Cc1ccccc1)NC(=O)[C@H](Cc1ccccc1)NC(=O)[C@H](CC(=O)O)NC(=O)CNC(=O)[C@H](CC(C)C)NC(=O)[C@@H](N)CC(C)C)C(=O)NCC(=O)N[C@@H](CCCCN)C(=O)N[C@@H](CCC(=O)O)C(=O)N[C@@H](Cc1ccccc1)C(=O)N[C@@H](CCCCN)C(=O)N[C@@H](CCCNC(=N)N)C(=O)N[C@H](C(=O)N[C@H](C(=O)N[C@@H](CCC(N)=O)C(=O)N[C@@H](CCCNC(=N)N)C(=O)N[C@H](C(=O)N[C@@H](CCCCN)C(=O)N[C@@H](CC(=O)O)C(=O)N[C@@H](Cc1ccccc1)C(=O)N[C@@H](CC(C)C)C(=O)N[C@@H](CCCNC(=N)N)C(=O)N[C@@H](CC(N)=O)C(=O)N[C@@H](CC(C)C)C(=O)N[C@H](C(=O)N1CCC[C@H]1C(=O)N[C@@H](CCCNC(=N)N)C(=O)N[C@H](C(=O)N[C@@H](CCC(=O)O)C(=O)N[C@@H](CO)C(=O)O)[C@@H](C)O)C(C)C)[C@@H](C)CC)C(C)C)[C@@H](C)CC` [CATHELICIDIN], the MIC is more than 64 µg/mL in [1]; 8 µg/mL (≈ 1.78 µM) in [2]; more than 64 µg/mL in experiment [3]; 32 µg/mL (≈ 7.12 µM) in experiment [4]; 32 µg/mL (≈ 7.12 µM) in experiment [5]; more than 64 µg/mL in experiment [6]. Also, the MIC in experiment [7] is 32 µg/mL (≈ 7.12 µM); in experiment [8], more than 64 µg/mL; in [9] it was 64 µg/mL (≈ 14.2 µM); in [10], more than 64 µg/mL. Besides, the outcome in experiment [18], in experiment [19], in experiment [21], in [14] and in experiment [15] was inactive. In [20], the outcome was Active.
Take `CC[C@H](C)[C@H](NC(=O)CN)C(=O)NCC(=O)N[C@@H](CCCCN)C(=O)N[C@@H](Cc1ccccc1)C(=O)N[C@@H](CC(C)C)C(=O)N[C@@H](CCCCN)C(=O)N[C@@H](CCCCN)C(=O)N[C@@H](C)C(=O)N[C@@H](CCCCN)C(=O)N[C@@H](CCCCN)C(=O)N[C@@H](Cc1ccccc1)C(=O)NCC(=O)N[C@@H](CCCCN)C(=O)N[C@@H](C)C(=O)N[C@@H](Cc1ccccc1)C(=O)N[C@H](C(=O)N[C@@H](CCCCN)C(=O)N[C@H](C(=O)N[C@@H](CC(C)C)C(=O)N[C@@H](CCCCN)C(=O)N[C@@H](CCCCN)C(N)=O)[C@@H](C)CC)C(C)C` [PEXIGANAN] (H-GIGKFLKKAKKFGKAFVKILKK-NH2): the MIC in experiment [1] amounted to 16 µg/mL (≈ 6.46 µM); in [2] it was 4 µg/mL (≈ 1.61 µM); in [3] it was 8 µg/mL (≈ 3.23 µM); in [4], 8 µg/mL (≈ 3.23 µM); in experiment [5], 16 µg/mL (≈ 6.46 µM); in experiment [6], 8 µg/mL (≈ 3.23 µM). Also, the minimum inhibitory concentration (MIC) came out at 4 µg/mL (≈ 1.61 µM) in experiment [7], 8 µg/mL (≈ 3.23 µM) in experiment [8], 8 µg/mL (≈ 3.23 µM) in experiment [9] and 8 µg/mL (≈ 3.23 µM) in experiment [10]. For the same molecule, the result in experiment [18], in [19], in [21], in experiment [14] and in experiment [15] was inactive. For the same molecule, the outcome in [20] was Active.
